Results: PubChem BioAssay AID588833 (Broad Institute, 2011)

molecular target: Scavenger receptor class B member 1 (Mus musculus) (UniProt Q61009); experiment: inhibitors of SR-BI-mediated DiI-HDL uptake, dose response, ldlA[mSR-BI] CHO cells, fluorescence, dry powder, set 7 (AID 588833); conditions: 3 h
Summary of the method: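 Test system: ldlA[mSR-BI] CHO cells; Reagent: DiI-labeled HDL at 10 µg/mL; Compound dosing: pin-transferred compounds; Times: 3 h uptake with compounds, 37 °C; Technique: bottom fluorescence, 550/595 nm.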

Scavenger receptor class B member 1 (Mus musculus), sequence (Q61009 whole entry, looked up): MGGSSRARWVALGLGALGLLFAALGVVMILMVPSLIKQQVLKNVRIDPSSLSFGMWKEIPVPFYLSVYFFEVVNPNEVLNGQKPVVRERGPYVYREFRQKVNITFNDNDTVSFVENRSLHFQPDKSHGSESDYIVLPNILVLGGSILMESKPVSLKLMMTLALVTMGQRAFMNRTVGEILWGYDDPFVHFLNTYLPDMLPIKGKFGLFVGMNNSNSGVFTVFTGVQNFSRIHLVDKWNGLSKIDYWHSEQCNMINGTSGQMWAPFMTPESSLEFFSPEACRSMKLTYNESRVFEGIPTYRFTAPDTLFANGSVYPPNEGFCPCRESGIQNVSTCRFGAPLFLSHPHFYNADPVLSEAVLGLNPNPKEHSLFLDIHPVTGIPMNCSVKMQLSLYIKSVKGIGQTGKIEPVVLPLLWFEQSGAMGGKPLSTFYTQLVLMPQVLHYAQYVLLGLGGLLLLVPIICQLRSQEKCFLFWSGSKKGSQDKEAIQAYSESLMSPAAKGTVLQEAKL

AC50, active:
COCC(=O)N1CCc2cc(-c3csc(NC(=O)c4cc(OC)cc(OC)c4)n3)ccc21 6.18 nM
CCCCCCC1CCC/C1=N\NC(N)=S (stereo not drawn) 0.536 nM
C[C@H](C(=O)NC1CCCC1)N(C(=O)Cn1nnc(-c2ccc3c(c2)OCO3)n1)C1CCCCC1 15.4 nM
